Scp-1 inhibitor: Scp-1 phosphatase inhibitors, primary screen, biochemical, colorimetric, uHTS | Recombinant Scp1, phosphopeptide, malachite green phosphate absorbance | inhibition, % at 20 µM | 0.88% of 340,000 active | AID 493091, 2011;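 active = inhibition above about 50% at 20 µM, limit read from the data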;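 note: plate controls were DMSO wells with enzyme for no effect and wells lacking enzyme for full effect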
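Material: truncated SCP-1 phosphatase (76-261aa) / Buffer or medium: 50 mM Tris acetate pH 5.5, 0.005% Tween-20, 10 mM MgCl2 / Compound dosing: one concentration, 20 µM, with 1.0% DMSO / Incubation: 45 min room-temperature reaction, 5 min colour, 30 min stabiliser / Detection: colorimetric free-phosphate detection, absorbance 630 nm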
DNMT1 inh: human DNMT1 methyltransferase inhibitors, primary screen, biochemical, molecular beacon, fluorescence, HinP1I cleavage, uHTS; DNA (cytosine-5)-methyltransferase 1 (Homo sapiens), P26358; inhibition (reported as % activation of signal), % at 10 µM; 0.83% of 360,000 active; AID 588458, 2011; in the data active = inhibition above about 50%
SUMO1 PPI mod: modulators of SUMO1 protein-protein interactions, primary screen, biochemical, uHTS. Small ubiquitin-related modifier 1 (Homo sapiens), P63165. SUMO1 binding to a labelled peptide, TR-FRET, 1 h. inhibition, % at 20 µM. 0.33% of 360,000 active. AID 602429, 2012; in the data active = inhibition above about 37%
LMPTP inh: LMPTP phosphatase inhibitors, primary screen, biochemical, fluorescence intensity, uHTS; Low molecular weight phosphotyrosine protein phosphatase (Homo sapiens), P24666; recombinant LMPTP-A, OMFP fluorogenic substrate; inhibition, % at 20 µM; 0.22% of 360,000 active;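 active = compounds that cut the enzyme signal by at least half of the control window in the single-dose screen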;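 note: plate controls were DMSO wells with enzyme plus substrate for no effect and substrate without enzyme for full effect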
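Test system: LMPTP-A, protein tyrosine phosphatase of low molecular weight; Input: 0.625 nM enzyme; Incubation: 50 min dark incubation at room temperature; Signal: endpoint fluorescence intensity from OMFP dephosphorylation; Read-out basis: % inhibition versus control wells.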
STEP inh: STEP phosphatase inhibitors, primary screen, biochemical, fluorescence intensity, uHTS. Tyrosine-protein phosphatase non-receptor type 5 (Homo sapiens), P54829. recombinant STEP, OMFP fluorogenic substrate. inhibition, % at 20 µM. 0.25% of 360,000 active;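 active = inhibition at 20 µM, scaled per plate between control wells, above about 37%, limit read from the data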;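 note: 0% = DMSO with enzyme and substrate and 100% = substrate only without enzyme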
Target sequence (P54829 whole entry, looked up): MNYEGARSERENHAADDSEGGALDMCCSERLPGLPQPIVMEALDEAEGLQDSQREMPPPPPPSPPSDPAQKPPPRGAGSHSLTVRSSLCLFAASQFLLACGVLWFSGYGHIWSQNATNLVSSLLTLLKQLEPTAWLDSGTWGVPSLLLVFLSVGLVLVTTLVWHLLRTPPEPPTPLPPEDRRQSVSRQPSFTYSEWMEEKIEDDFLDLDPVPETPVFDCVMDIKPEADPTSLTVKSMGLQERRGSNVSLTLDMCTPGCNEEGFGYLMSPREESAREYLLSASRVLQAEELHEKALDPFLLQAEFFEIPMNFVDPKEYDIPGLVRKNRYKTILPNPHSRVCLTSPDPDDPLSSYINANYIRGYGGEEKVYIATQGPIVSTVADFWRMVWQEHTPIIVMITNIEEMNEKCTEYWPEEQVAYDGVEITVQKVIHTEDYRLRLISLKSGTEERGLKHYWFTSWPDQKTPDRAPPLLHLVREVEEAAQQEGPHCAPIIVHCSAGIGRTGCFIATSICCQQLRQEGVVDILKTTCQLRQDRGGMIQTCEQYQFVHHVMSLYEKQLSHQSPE
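Material: STEP (striatal-enriched tyrosine phosphatase) enzyme, cell-free; Compound dosing: 20 µM single dose in 1% DMSO; Technique: fluorescence read at 480 nm ex / 540 nm em; Times: reaction 20 min, ambient temperature; Medium: 50 mM Bis-Tris pH 6.0 with 2.5 mM DTT and 0.005% Tween 20; Also added: OMFP at 25 µM.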
CSN deneddyl inh: inhibitors of CSN-mediated cullin deneddylation, primary screen, biochemical, fluorescence polarization, uHTS; inhibition, % at 12.5 µM; Purified CSN, SCF-Nedd8-OG deneddylation; 0.38% of 360,000 active;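 active = pattern-corrected inhibition above about 35%, with an unprinted fluorescence ratio check between 0.5 and 1.5, limit read from the data, passing the limit was not always enough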;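 note: 0% = enzyme with substrate and 100% = substrate without enzyme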
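Schedule: reaction 90 min, room temperature / Assay system: HEK293T-derived human Csn5 enzyme / Input: Csn5 at 0.24 nM final / Measure: inhibition of Csn5 cleavage, % / Control set: substrate-only high control, full reaction low control / Technique: fluorescence polarization of the substrate / Buffer or medium: Tris/NaCl/DTT buffer, pH 7.5 / Reagent: SCFSkp2-Nedd8OG substrate at 10 nM final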
Scp1 confirm: Scp-1 phosphatase inhibitors, retest, confirmation, biochemical, colorimetric, single concentration | recombinant SCP-1 catalytic domain, phosphate release, malachite green absorbance | inhibition, % at 20 µM | AID 540281, 2011 | 61% of 2,500 active | shares compounds with Scp-1 inhibitor;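 note: plate controls were DMSO with enzyme for no effect and buffer wells lacking enzyme for full effect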
Scp-1 MG ctr: colorimetric readout interference by compounds, confirmation, artefact control for Scp-1 inhibitor project, biochemical, single concentration; apparent inhibition (interference), % at 20 µM; shares compounds with Scp-1 inhibitor; 2,500 tested, under 10 active; Colorimetric interference counterscreen, malachite green absorbance 630 nm;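 note: compounds added after enzyme reaction finished so only phosphate colour detection is probed; plate controls were DMSO wells with completed Scp-1 reaction for no effect and substrate wells lacking enzyme for full effect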
Scp1 DSF: Scp-1 binding by thermal shift, confirmation, orthogonal assay for Scp-1 inhibitor project, biophysical, differential scanning fluorimetry. AID 540329, 2011. Recombinant SCP1, Sypro Orange thermal shift Tm. shares compounds with Scp-1 inhibitor. 25% of 1,500 active. thermal shift relative to vanadate control, % at 40 µM;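 active = substances whose mean melting-temperature shift, as a percentage of the reference inhibitor's shift, reaches about 5.3%, limit read from the data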;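 note: 0% = Tm of DMSO wells and 100% = Tm with sodium orthovanadate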
* marks the source's active call; other numbers are inactive results; x = no result given. Rows were chosen to be rich in hits. Some 1.9% of all compounds tested hit in one or more screens of this group.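 Rule for the calls, unless noted: active = inhibition of at least 30% at 20 µM; inactive = the rest.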

SMILES | Scp-1 inhibitor | DNMT1 inh | SUMO1 PPI mod | LMPTP inh | STEP inh | CSN deneddyl inh | Scp1 confirm | Scp-1 MG ctr | others
CC(NC(=O)CN1C(=O)NC2(CCCCCC2)C1=O)c1ccccc1Cl (stereo not drawn) | 8 | 2 | 3 | -1 | -2 | -2 | x | x
O=C(COC(=O)COc1ccc(Br)cc1)Nc1cccnc1Cl | 58* | -1 | 2 | 0 | 0 | 0 | -10 | -12
CCCc1n(CC(O)COCC2CC=CCC2)c2ccccc2[n+]1C (stereo not drawn) | 67* | -3 | -3 | -1 | -1 | -8 | 10 | -6
CCc1nn(-c2ccccc2)c(N)c1-c1ccc(OC)c(OC)c1 | 4 | 0 | 0 | 0 | 0 | 3 | x | x
Cc1ccc2nc3c(cc(C(=O)NCc4ccco4)c(=N)n3Cc3ccco3)c(=O)n2c1 | 69* | 36 | -14 | 11 | 5 | 28 | 8 | -5
COCCNC(=O)C1c2ccccc2C(=O)N(CCOC)C1c1ccc(F)cc1 (stereo not drawn) | 52* | -2 | 4 | 4 | -1 | -2 | 4 | -2
O=C(NCCCc1ccccc1)c1ccc([N+](=O)[O-])cc1Cl | 0 | -1 | -34 | 0 | -2 | -2 | x | x
CC(=O)OCC(=O)Nc1ccc([N+](=O)[O-])cc1Cl | -15 | 2 | -24 | -2 | 2 | 5 | x | x
COc1ccccc1CNc1nc(Nc2ccccc2-n2cccn2)c2sccc2n1 | x | -15 | -35 | 17 | 1 | 0 | x | x
CCOc1ccccc1C(=O)N[C@H](C(=O)Nc1cc(S(=O)(=O)N(C)C)ccc1OC)C(C)C | -6 | -1 | 1 | -2 | 0 | 0 | x | x
COC(=O)C1=C(C)N(Cc2ccccc2)C(=NCc2ccccc2)N[C@H]1c1cccc(F)c1 | 0 | 3 | -18 | 0 | 0 | 6 | x | x
Cc1ccc(C)c(S(=O)(=O)N2CCN(c3nc(-c4cccnc4)nc4ccccc34)CC2)c1 | 15 | -11 | -111 | 8 | 6 | 2 | x | x
Fc1ccc(Oc2ccnc(Cl)n2)c(Cl)c1 | 51* | x | x | x | x | x | -6 | -9
COc1ccc(C(=O)Nc2cc(C)on2)c(OC)c1 | 1 | 2 | -5 | -1 | 0 | 1 | x | x
CC1CCCCC1NC(=O)c1ccc(NC2=NC3CS(=O)(=O)CC3S2)cc1 (stereo not drawn) | -9 | 2 | -7 | 1 | -2 | -3 | x | x
O=C(C[C@H]1C/C=C\C[C@@H](Cc2ccc(F)cc2)C(=O)O[C@@H](c2ccccc2)CNC1=O)N[C@@H](CO)Cc1ccccc1 | -2 | 37 | 6 | 0 | 0 | 24 | x | x
O=C(CNS(=O)(=O)c1cccs1)N1CCc2ccccc2C1 | -8 | -2 | -1 | -2 | 2 | -5 | x | x

Screens (PubChem)
